ChEMBL document CHEMBL5661972, “In vitro biological activity of a novel small-molecule inhibitor of polo-like kinase 1” (Mol Cancer Ther, 2007)
Activity calls are given as the source filed them. No cut-off for these calls is given here.

What was measured:
[1] = Inhibition of CDK2/cyclin A (unknown origin); parameters: species or system Homo sapiens
[2] = target: Mitogen-activated protein kinase 14 (Homo sapiens, UniProt Q16539); test: Inhibition of p38alpha (unknown origin)
[3] = Inhibition of EGFR (unknown origin); parameters: species or system Homo sapiens
[4] = Selectivity ratio of IC50 for cytotoxicity against human HDF cells to IC50 for antiproliferative activity against human A549 cells; assay type: toxicity, cell-based; conditions: HDF cells versus A549 cells, read-out: Ratio IC50
[5] = Selectivity ratio of IC50 for cytotoxicity against human HDF cells to IC50 for antiproliferative activity against human NCI-H460 cells; assay type: toxicity, cell-based; conditions: HDF cells versus NCI-H460 cells, read-out: Ratio IC50
In short: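 HDF (5,000/well) and H460 (2,000/well) cells exposed 3 days to 3-fold dilutions (30–0.00152 μmol/L) in medium with 5% FBS, gentamicin and 0.3% DMSO (low-glucose DMEM for HDF, RPMI 1640 for H460); vehicle controls growing logarithmically. IC50 from each line gives the HDF/H460 ratio.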

[6] = Selectivity ratio of IC50 for cytotoxicity against human HDF cells to IC50 for antiproliferative activity against human NCI-N87 cells; assay type: toxicity, cell-based; conditions: HDF cells versus NCI-N87 cells, read-out: Ratio IC50
HeLa = test: Inhibition of p53-PLK1 in human HeLa cells assessed as inhibition of p53 phosphorylation at Ser15 residue by Western blotting analysis; assay type: cell-based; conditions: dose 0.0015-30 µM
In short: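 HeLa cells with tet-inducible p53-PLK1 fusion induced overnight with 125 ng/mL doxycycline, then treated 6 h with 3-fold dilutions (30–0.00152 μmol/L). Lysates resolved on 4–12% Bis-Tris gels, transferred to nitrocellulose, probed for phospho-Ser15 p53 or total p53.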

NHDF [7] = test: Cytotoxicity against human HDF cells assessed as outgrowth of cells at 0.37 to 3.3 micromol/L incubated for 72 hrs by methylene blue staining based analysis; assay type: toxicity, cell-based; conditions: dose 0.37-3.3 µmol/L
In short: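 HDF seeded at 1,300 and H460 at 600 per well in 96-well plates. After 24 h, exposed to vehicle (0.3% DMSO) or compound at 0.37–30 μmol/L for 72 h. Wells were then washed with PBS and refed with drug-free medium containing gentamicin. Regrowth was followed by methylene blue staining at set time points over 13 days in total.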

NHDF [8] = test: Induction of cell cycle arrest in human HDF cells assessed as accumulation of cells at G1 phase at 1 micromol/L incubated for 24 hrs by propidium iodide staining based flow cytometry analysis (reference value: 57.0 %); assay type: toxicity; conditions: 1 µM, dose 1 µmol/L
In short: (§1)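 Cells seeded in six-well plates at densities that keep them in log growth (HDF 120,000, 60,000 or 30,000; H460 100,000, 50,000 or 25,000 per well for 24, 48 or 72 h). Treated with 1 or 3 μmol/L. Floating and adherent cells collected, ethanol-fixed, permeabilized with Triton X-100 and stained with propidium iodide. DNA content read by flow cytometry as % singlet cells.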

NHDF [9] = test: Induction of cell cycle arrest in human HDF cells assessed as accumulation of cells at S phase at 1 micromol/L incubated for 24 hrs by propidium iodide staining based flow cytometry analysis (reference value: 13.2 %); assay type: toxicity; conditions: 1 µM, dose 1 µmol/L; in short: as §1
NHDF [10] = test: Induction of cell cycle arrest in human HDF cells assessed as accumulation of cells at Sub-2N phase at 1 micromol/L incubated for 24 hrs by propidium iodide staining based flow cytometry analysis (reference value: 0.2 %); assay type: toxicity; conditions: 1 µM, dose 1 µmol/L; in short: as §1
NHDF [11] = test: Induction of cell cycle arrest in human HDF cells assessed as accumulation of cells at G1 phase at 1 micromol/L incubated for 48 hrs by propidium iodide staining based flow cytometry analysis (reference value: 72.8 %); assay type: toxicity; conditions: 1 µM, dose 1 µmol/L; in short: as §1
NHDF [12] = test: Induction of cell cycle arrest in human HDF cells assessed as accumulation of cells at G1 phase at 3 micromol/L incubated for 48 hrs by propidium iodide staining based flow cytometry analysis (reference value: 72.8 %); assay type: toxicity; conditions: 3 µM, dose 3 µmol/L; in short: as §1
NHDF [13] = test: Induction of cell cycle arrest in human HDF cells assessed as accumulation of cells at S phase at 1 micromol/L incubated for 48 hrs by propidium iodide staining based flow cytometry analysis (reference value: 4.7 %); assay type: toxicity; conditions: 1 µM, dose 1 µmol/L; in short: as §1
NHDF [14] = test: Induction of cell cycle arrest in human HDF cells assessed as accumulation of cells at >4N phase at 1 micromol/L incubated for 48 hrs by propidium iodide staining based flow cytometry analysis (reference value: 3.0 %); assay type: toxicity; conditions: 1 µM, dose 1 µmol/L; in short: as §1
NHDF [15] = test: Induction of cell cycle arrest in human HDF cells assessed as accumulation of cells at S phase at 1 micromol/L incubated for 72 hrs by propidium iodide staining based flow cytometry analysis (reference value: 3.6 %); assay type: toxicity; conditions: 1 µM, dose 1 µmol/L; in short: as §1
NCI-H460 [16] = test: Induction of cell cycle arrest in human NCI-H460 cells assessed as accumulation of cells at G1 phase at 1 micromol/L incubated for 24 hrs by propidium iodide staining based flow cytometry analysis (reference value: 45.5 %); assay type: functional; conditions: dose 1 µmol/L, at 1 µM; in short: as §1
NCI-H460 [17] = test: Induction of cell cycle arrest in human NCI-H460 cells assessed as accumulation of cells at G1 phase at 3 micromol/L incubated for 24 hrs by propidium iodide staining based flow cytometry analysis (reference value: 45.5 %); assay type: functional; conditions: dose 3 µmol/L, at 3 µM; in short: as §1
NCI-H460 [18] = test: Induction of cell cycle arrest in human NCI-H460 cells assessed as accumulation of cells at G2-M phase at 1 micromol/L incubated for 24 hrs by propidium iodide staining based flow cytometry analysis (reference value: 19.8 %); assay type: functional; conditions: dose 1 µmol/L, at 1 µM
NCI-H460 [19] = test: Induction of cell cycle arrest in human NCI-H460 cells assessed as accumulation of cells at >4N phase at 1 micromol/L incubated for 24 hrs by propidium iodide staining based flow cytometry analysis (reference value: 1.2 %); assay type: functional; conditions: dose 1 µmol/L, at 1 µM; in short: as §1
NCI-H460 [20] = test: Induction of cell cycle arrest in human NCI-H460 cells assessed as accumulation of cells at G1 phase at 3 micromol/L incubated for 72 hrs by propidium iodide staining based flow cytometry analysis (reference value: 58.2 %); assay type: functional; conditions: dose 3 µmol/L, at 3 µM
NCI-H460 [21] = test: Induction of cell cycle arrest in human NCI-H460 cells assessed as accumulation of cells at S phase at 1 micromol/L incubated for 72 hrs by propidium iodide staining based flow cytometry analysis (reference value: 17.8 %); assay type: functional; conditions: dose 1 µmol/L, at 1 µM
NCI-H460 [22] = test: Induction of cell cycle arrest in human NCI-H460 cells assessed as accumulation of cells at S phase at 3 micromol/L incubated for 72 hrs by propidium iodide staining based flow cytometry analysis (reference value: 17.8 %); assay type: functional; conditions: dose 3 µmol/L, at 3 µM
NCI-H460 [23] = test: Induction of cell cycle arrest in human NCI-H460 cells assessed as accumulation of cells at Sub-2N phase at 3 micromol/L incubated for 72 hrs by propidium iodide staining based flow cytometry analysis (reference value: 2.1 %); assay type: functional; conditions: dose 3 µmol/L, at 3 µM
NCI-H460 [24] = test: Induction of apoptosis in human NCI-H460 cells assessed as increase in caspase-3 activity at 5 micromol/L measured after 46 hrs using AcDEVD-[…] fluorogenic peptide as substrate by plate reader analysis; assay type: functional, cell-based; conditions: dose 5.0 µmol/L
In short: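 H460 cells seeded at 320,000 per well in six-well plates and given 5 μmol/L for 7 to 72 h. Lysates made in Tris/phosphate buffer, pH 7.5, with Triton X-100. Cleavage of Ac-DEVD-[…] measured by fluorescence, excitation 380 nm, emission 420–460 nm.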

Sequence of Mitogen-activated protein kinase 14 (Q16539 whole entry): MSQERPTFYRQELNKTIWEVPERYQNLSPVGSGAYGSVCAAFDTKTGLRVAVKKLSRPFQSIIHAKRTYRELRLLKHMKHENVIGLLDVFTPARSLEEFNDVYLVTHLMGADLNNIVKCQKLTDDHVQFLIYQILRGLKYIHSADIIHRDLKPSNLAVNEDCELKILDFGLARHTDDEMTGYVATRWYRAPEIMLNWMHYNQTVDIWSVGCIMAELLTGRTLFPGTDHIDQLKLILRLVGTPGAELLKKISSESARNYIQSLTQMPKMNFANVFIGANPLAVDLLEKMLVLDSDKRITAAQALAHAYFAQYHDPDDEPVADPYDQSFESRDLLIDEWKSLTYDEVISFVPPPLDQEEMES

IC50 [1]: 7.6 µM | IC50 [2]: > 10 µM | IC50 [3]: > 10 µM
SMILES: COc1cc2ncn(-c3cc(OCc4ccccc4C(F)(F)F)c(C(N)=O)s3)c2cc1OC [GW843682X]
selectivity ratio [4]: > 10 | selectivity ratio [5]: > 10 | selectivity ratio [6]: > 10 | inhibition (HeLa): Dose-Dependent Effect | Activity (NHDF [7]): Toxic | Activity (NHDF [8]): 54.2% | Activity (NHDF [9]): 10.2% | Activity (NHDF [10]): 0.3% | Activity (NHDF [11]): 55.3% | Activity (NHDF [12]): 11.3% | Activity (NHDF [13]): 7.4% | Activity (NHDF [14]): 6.4% | Activity (NHDF [15]): 6.7% | Activity (NCI-H460 [16]): 27.3% | Activity (NCI-H460 [17]): 7.8% | Activity (NCI-H460 [18]): 33% | Activity (NCI-H460 [19]): 5.1% | Activity (NCI-H460 [20]): 3.7% | Activity (NCI-H460 [21]): 2.8% | Activity (NCI-H460 [22]): 3.6% | Activity (NCI-H460 [23]): 30% | Activity (NCI-H460 [24]): Active
